Screening results as filed in PubChem BioAssay.
CXCR6 inh = blocks human CXCR6 beta-arrestin recruitment; O00574; CHO-K1 PathHunter CXCR6 beta-arrestin, luminescence; inhibition, % at 20 µM; 360,000 compounds, 0.36% hits; AID 602244; in the data active = inhibition above about 34%, passing the limit was not always enough;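 note: antagonist mode with CXCL16 agonist at 10 nM final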
hiPSC survival = hiPSC single-cell survival enhancement | ATPlite luminescence; 100% = ROCK inhibitor wells, 0% = DMSO | survival enhancement, % at 20 µM | 360,000 compounds, 0.044% hits; in the data active = survival enhancement above about 18%;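 note: cells exposed to compounds for 16 hours before the ATP read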
EBI2 antag = EBI2 (human) antagonism. P32249. EBI2 beta-arrestin recruitment, luminescence, 7a,25-OHC stimulated. inhibition, % at 5 µM. 360,000 compounds, 0.81% hits; in the data active = inhibition above about 38%;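 note: enzyme fragment complementation signal reports receptor beta-arrestin coupling in cells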
Target sequence (P32249 whole entry, looked up, the tested form may be a part): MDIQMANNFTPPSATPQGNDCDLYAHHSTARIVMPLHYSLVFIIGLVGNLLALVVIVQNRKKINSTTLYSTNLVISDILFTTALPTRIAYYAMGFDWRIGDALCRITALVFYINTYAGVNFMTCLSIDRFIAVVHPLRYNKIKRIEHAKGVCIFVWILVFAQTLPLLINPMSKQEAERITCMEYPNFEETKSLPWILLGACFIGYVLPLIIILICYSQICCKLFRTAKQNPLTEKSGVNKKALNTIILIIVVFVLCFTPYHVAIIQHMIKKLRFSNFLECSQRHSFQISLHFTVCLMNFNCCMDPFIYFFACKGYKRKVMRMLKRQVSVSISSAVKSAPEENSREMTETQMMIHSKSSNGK
APJ antag = blocks the human apelin receptor APJ; P35414; 330,000 compounds, 0.32% hits; inhibition, % at 20 µM; CHO-K1 APJ beta-arrestin complementation, luminescence;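 active = inhibition above about 40% at 20 µM, limit read from the data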;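 note: cells challenged with 10 nM apelin-13 agonist together with compound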
CCR6 antag = CCR6 (human) receptor antagonism; P51684; CHO-K1 CCR6 PathHunter beta-arrestin, luminescence, CCL20-stimulated; inhibition, % at 20 µM; 340,000 compounds, 0.49% hits; AID 493098;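 active = compounds whose inhibition of the agonist-driven luminescence signal at 20 µM reaches about 50%, limit read from the data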;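 note: cells stimulated with CCL20 at 14 nM final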
APJ agonist = agonists of human APJ apelin receptor. CHO-K1 APJ PathHunter beta-arrestin, luminescence; 0% DMSO wells, 100% apelin. 330,000 compounds, 0.11% hits. AID 2520. P35414. activation, % at 20 µM;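 active = activation more than six SD over the plate average, tested at 20 µM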
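system = engineered CHO-K1 APJ arrestin reporter cells | input = 1000 cells per well | timing = overnight seeding, 90 min compound at 25 °C, 1 h detection | measured by = enzyme-fragment complementation luminescence | read-out = beta-arrestin recruitment to APJ as agonist activity, luminescent signal | control set = negative DMSO alone, positive Apelin-13 at 10 nM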
EBI2 antag conf = confirmation of human EBI2 receptor antagonists. AID 651997. inhibition, % at 5 µM. EBI2 beta-arrestin luminescence, 7a,25-OHC antagonism. 2,400 compounds, 29% hits. shares compounds with EBI2 antag;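 active = inhibition of at least 50%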
EBI2 ag = EBI2 agonism counter-screen. activation, % at 5 µM. AID 652000. EBI2-expressing cells, agonist mode, luminescence, 60 min; 0% vehicle, 100% 7α,25-dihydroxycholesterol control. shares compounds with EBI2 antag. 2,400 tested, under 10 active;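 active = activation of at least 50%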
bGal cs = inhibits E. coli beta-galactosidase, counter-screen for EBI2 antagonists. shares compounds with EBI2 antag. purified beta-galactosidase, luminescent Galacton Star, 15 min. inhibition, % at 5 µM. 2,400 compounds, 1% hits. AID 652176;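 active = replicate-average signal at least 3 plate SD below neutral wells, shown as high inhibition, flagging enzyme-inhibiting false positives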;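 note: higher means stronger loss of beta-gal luminescence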
Hits are given with their value; n = inactive; x = no result given. A selection: hits, their analogues and other compounds. The true share with any hit is near 1.5%.

SMILES	CXCR6 inh	hiPSC survival	EBI2 antag	APJ antag	CCR6 antag	APJ agonist	EBI2 antag conf	EBI2 ag	bGal cs
COc1ccc(OC)c(S(=O)(=O)NC(=O)C2(C)CCN2C(=O)C2(c3ccc(Cl)cc3)CC2)c1 (stereo not drawn)	n	n	n	x	x	x	x	x	x
CCOC(=O)C1CCN(S(=O)(=O)c2ccc(OC)c(C(=O)N3CCCCC3)c2)CC1	n	n	n	n	n	n	x	x	x
COc1ccc(-c2c(C)nc(N)nc2-c2ccc(OC)cc2O)cc1	n	n	74	n	n	n	n	n	n
COCCN1C(=O)c2cc(C(=O)Nc3cccc(F)c3)ccc2C1Nc1cccc(F)c1 (stereo not drawn)	n	n	75	n	n	n	n	n	n
Cc1nc(N2CCCCC2)c2c(C)c(C(=O)Nc3ccccc3C(F)(F)F)sc2n1	n	n	n	n	n	n	x	x	x
O=C(/C=C1\C(=O)Nc2ccccc21)/C=C1\C(=O)Nc2ccccc21	n	n	40.8	x	n	x	n	n	n
COc1cc(OC)cc(C(=O)NC(=S)Nc2cc3oc4ccccc4c3cc2OC)c1	n	n	n	n	n	n	x	x	x
Cc1cc([N+](=O)[O-])c2ccccc2c1NS(=O)(=O)c1ccccc1	n	n	n	x	n	x	x	x	x
CC(=O)c1nn(-c2ccc(Cl)cc2)cc1C(=O)c1ccccc1	n	n	46	n	n	n	n	n	n
CC(C#N)(CCc1ccccn1)CCc1ccccn1	n	n	n	x	n	x	x	x	x
CCOC(=O)c1ccc(S(=O)(=O)N2CCN(CC(O)COc3cccc(C(C)=O)c3)CC2)cc1 (stereo not drawn)	n	n	n	x	n	x	x	x	x
NC1=NC(=Nc2cccc(S(N)(=O)=O)c2)c2ccccc21	n	n	n	n	n	n	x	x	x
O=c1[nH]c(CN2CCN(S(=O)(=O)c3cccs3)CC2)nc2c(Br)cc(Br)cc12	n	n	54	n	n	n	n	n	n
Cc1ccc(C(=O)NNC(=O)CSc2nnc(-c3ccccc3)n2Cc2ccccc2)cc1	n	n	96.0	n	n	n	88.7	n	n
COc1ccc(-c2cn3nc(SCC(=O)NCC4CCCO4)ccc3n2)cc1 (stereo not drawn)	n	n	67	n	n	n	n	n	n
CN(Cc1ccccc1)C(=O)COc1ccc2ccccc2c1	n	n	90	n	n	n	87	n	n
CC(C)(C)c1csc(NC(=O)Nc2ccccc2)n1	n	n	43	n	n	n	n	n	n
COc1ccc(N2CCN(C(=O)c3ccc4[nH]c(C)c(C)c4c3)CC2)cc1	n	n	85	n	n	n	73	n	n
CCOC(=O)N1CCN(C(=O)COC(=O)Cc2ccc(OC)cc2)CC1	n	n	n	n	n	n	x	x	x
CCc1ccc(NC(=O)c2ccc3c(c2)C(=O)N(CCOC)C3Nc2ccc(CC)cc2)cc1 (stereo not drawn)	n	n	65	n	n	n	62	n	n
COc1ccc(Cl)cc1C(=O)NNC(=O)CNC(=O)c1ccco1	n	n	n	n	n	n	x	x	x
Cn1cccc1Cc1nnc(SCC(=O)Nc2cccc(F)c2)n1CCc1ccccc1	n	n	45	n	n	n	n	n	n
Cc1c(C)c2ccc(OCC(=O)NCCN3CCOCC3)c(C)c2oc1=O	n	n	n	n	n	n	x	x	x
CCOc1cc(/C=N/NC(=O)c2nnn(-c3nonc3N)c2C)ccc1OCc1cccc(F)c1	n	n	42	n	n	n	n	n	n
COc1ccc2[nH]c(C(=O)N3CCC(Cc4ccccc4)CC3)cc2c1	n	n	84	n	n	n	51	n	n
SMILES	CXCR6 inh	hiPSC survival	EBI2 antag	APJ antag	CCR6 antag	APJ agonist	EBI2 antag conf	EBI2 ag	bGal cs
O=C(CCc1ccccc1)NC1CCS(=O)(=O)C1 (stereo not drawn)	n	n	n	n	n	n	x	x	x
COc1ccc(CN(Cc2ccc(OC)cc2)S(=O)(=O)c2ccc(-n3cnnn3)c(C)c2)cc1	n	n	45	n	n	n	n	n	n
Cc1ccc(Oc2ccc(Oc3ccc(C)cc3)nn2)cc1	n	n	92	n	n	n	89	n	n
CSc1ccc(NC(=O)N2CCC(C(=O)c3ccc(F)cc3)CC2)cc1	n	n	64	n	n	n	55	n	n
COc1ccc(/C=N/n2cnc3c(sc(=S)n3-c3ccccc3)c2=O)cc1	n	n	51	n	n	n	n	n	n
O=C(c1cc2ccccc2o1)N1CCCC1	n	n	n	n	n	n	x	x	x
Cc1ccc(-n2c(Cc3cccn3C)nnc2SCC(=O)NCc2ccc3c(c2)OCO3)cc1	n	n	45	n	n	n	n	n	n
Cc1cc(Cl)n2c(nc3ccccc32)c1C#N	n	n	n	x	n	x	x	x	x
Cc1occc1-c1nnc(SCC(=O)NCCc2ccccc2)n1Cc1ccccc1	n	n	89.9	n	n	n	78.1	n	n
Cc1cccc(OCC(=O)NC2CCCc3ccccc32)c1C (stereo not drawn)	n	n	57	n	n	n	58	n	n
O=c1[nH]c(CN2CCN(c3ncccn3)CC2)nc2c(Br)cc(Br)cc12	n	n	n	n	n	n	x	x	x
OC(c1ccc2c(c1)OCO2)c1ncc(-c2cccc(C(F)(F)F)c2)[nH]1 (stereo not drawn)	n	n	n	x	x	x	x	x	x
CC12CCC(=O)N1C(C(=O)Oc1cccc(F)c1)CS2 (stereo not drawn)	n	n	n	x	x	x	x	x	x
CCOC(=O)c1sc2nc(C)nc(NCc3ccc(Cl)cc3)c2c1C	n	n	n	n	n	n	x	x	x
Clc1ccc(CN(CC2CCCO2)C(c2cccs2)c2nnnn2C2CCCC2)cc1 (stereo not drawn)	n	n	49.2	n	n	n	n	n	n
O=C(CN1C(=O)NC2(CCCC2)C1=O)N1CCN(c2ccccc2Cl)CC1	n	n	n	n	n	n	x	x	x
COc1ccc(/C=C/C(=O)Nc2ccc(OC)nc2)cc1	n	n	44	n	n	n	n	n	n
O=[N+]([O-])c1ccccc1N=Nc1ccc(O)cc1O	n	n	n	x	n	x	x	x	x
